Results: ChEMBL document CHEMBL3045248, “Stereoselective synthesis and antifungal activities of (E)-alpha-(methoxyimino)benzeneacetate derivatives containing 1,3,5-substituted pyrazole ring” (2006)

Experiments:
Format in all cases: functional
[1] = system: Botryosphaeria berengeriana; test: Fungicidal activity against Botryosphaeria berengeriana assessed as inhibition of mycelial elongation at 50 ug/mL incubated for 48 hr
Method in brief: (§1)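 Poisoned-food plate assay on potato glucose agar: DMF stock of 500 mg/L mixed 1:9 into molten medium at 50 °C, poured and set, then seeded with a 4 mm mycelial disk. Plates inverted, incubated 28 °C for 48 h. Water as blank control. Colony radius (mm) measured, triplicate; inhibition I = [(C − T)/C] × 100% versus control radius. Field isolates from crops.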

[2] = system: Fusarium graminearum; test: Fungicidal activity against Fusarium graminearum assessed as inhibition of mycelial elongation at 50 ug/mL incubated for 48 hr
Method in brief: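 Field isolate of G. zeae taken from crops. A 500 mg/L DMF stock (1 mL) was mixed with 9 mL molten potato glucose agar at 50 °C and poured into plates. A 4 mm mycelial disk was placed on each plate, which was inverted and kept at 28 °C for 48 h. Water served as the blank. Colony radius was measured in triplicate, and inhibition was calculated as (C−T)/C×100%.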

[3] = system: Rhizoctonia solani; test: Fungicidal activity against Rhizoctonia solani assessed as inhibition of mycelial elongation at 50 ug/mL incubated for 48 hr; method in brief: as §1
[4] = system: Botrytis cinerea; test: Fungicidal activity against Botryotinia fuckeliana assessed as inhibition of mycelial elongation at 50 ug/mL incubated for 48 hr; method in brief: as §1
[5] = system: Bipolaris maydis; test: Fungicidal activity against Cochliobolus heterostrophus assessed as inhibition of mycelial elongation at 50 ug/mL incubated for 48 hr; method in brief: as §1

CO/N=C(/C(=O)OC)c1ccccc1CO/N=C/c1c(C)nn(C)c1Oc1ccc(C)cc1
inhibition at 50 µg/mL [1]: 88.2% | inhibition at 50 µg/mL [2]: 50% | inhibition at 50 µg/mL [3]: 90.2% | inhibition at 50 µg/mL [4]: 80.8% | inhibition at 50 µg/mL [5]: 72.7%

CO/N=C(/C(=O)OC)c1ccccc1CO/N=C/c1c(C)nn(C)c1Oc1ccccc1C
inhibition at 50 µg/mL [1]: 76.5% | inhibition at 50 µg/mL [2]: 53.1% | inhibition at 50 µg/mL [3]: 83.7% | inhibition at 50 µg/mL [4]: 80.8% | inhibition at 50 µg/mL [5]: 72.7%

CO/N=C(/C(=O)OC)c1ccccc1CO/N=C/c1c(C)nn(C)c1Oc1cccc(C)c1
inhibition at 50 µg/mL [1]: 100% | inhibition at 50 µg/mL [2]: 96.9% | inhibition at 50 µg/mL [3]: 88% | inhibition at 50 µg/mL [4]: 80.8% | inhibition at 50 µg/mL [5]: 81.8%

CO/N=C(/C(=O)OC)c1ccccc1CO/N=C/c1c(C)nn(C)c1Oc1ccc(Cl)cc1
inhibition at 50 µg/mL [1]: 92.6% | inhibition at 50 µg/mL [2]: 80% | inhibition at 50 µg/mL [3]: 100% | inhibition at 50 µg/mL [4]: 100% | inhibition at 50 µg/mL [5]: 92.9%

CO/N=C(/C(=O)OC)c1ccccc1CO/N=C/c1c(C)nn(C)c1Oc1ccc(Cl)cc1Cl
inhibition at 50 µg/mL [1]: 96.3% | inhibition at 50 µg/mL [2]: 88.6% | inhibition at 50 µg/mL [3]: 99% | inhibition at 50 µg/mL [4]: 100% | inhibition at 50 µg/mL [5]: 92.9%

CO/N=C(/C(=O)OC)c1ccccc1CO/N=C/c1c(C)nn(C)c1Oc1cccc([N+](=O)[O-])c1
inhibition at 50 µg/mL [1]: 77.8% | inhibition at 50 µg/mL [2]: 62.9% | inhibition at 50 µg/mL [3]: 91.6% | inhibition at 50 µg/mL [4]: 98.8% | inhibition at 50 µg/mL [5]: 64.3%

CO/N=C(/C(=O)OC)c1ccccc1CO/N=C/c1c(C)nn(C)c1Oc1ccccc1F
inhibition at 50 µg/mL [1]: 88.2% | inhibition at 50 µg/mL [2]: 50% | inhibition at 50 µg/mL [3]: 83.7% | inhibition at 50 µg/mL [4]: 84.6% | inhibition at 50 µg/mL [5]: 68.2%

CO/N=C(/C(=O)OC)c1ccccc1CO/N=C/c1c(C)nn(C)c1Oc1ccc(F)cc1
inhibition at 50 µg/mL [1]: 100% | inhibition at 50 µg/mL [2]: 59.4% | inhibition at 50 µg/mL [3]: 90.2% | inhibition at 50 µg/mL [4]: 88.5% | inhibition at 50 µg/mL [5]: 86.4%

CO/N=C(/C(=O)OC)c1ccccc1CO/N=C/c1c(C)nn(C)c1Oc1cccc(C(F)(F)F)c1
inhibition at 50 µg/mL [1]: 88.2% | inhibition at 50 µg/mL [2]: 68.8% | inhibition at 50 µg/mL [3]: 83.7% | inhibition at 50 µg/mL [4]: 92.3% | inhibition at 50 µg/mL [5]: 68.2%

CO/N=C(/C(=O)OC)c1ccccc1CO/N=C/c1c(C)nn(C)c1OC
inhibition at 50 µg/mL [1]: 100% | inhibition at 50 µg/mL [2]: 79.4% | inhibition at 50 µg/mL [3]: 82.7% | inhibition at 50 µg/mL [4]: 85.4% | inhibition at 50 µg/mL [5]: 86.7%

CCOc1c(/C=N/OCc2ccccc2/C(=N\OC)C(=O)OC)c(C)nn1C
inhibition at 50 µg/mL [1]: 100% | inhibition at 50 µg/mL [2]: 90.5% | inhibition at 50 µg/mL [3]: 92.5% | inhibition at 50 µg/mL [4]: 96.8% | inhibition at 50 µg/mL [5]: 92.6%

CCCOc1c(/C=N/OCc2ccccc2/C(=N\OC)C(=O)OC)c(C)nn1C
inhibition at 50 µg/mL [1]: 93.8% | inhibition at 50 µg/mL [2]: 78.4% | inhibition at 50 µg/mL [3]: 87.8% | inhibition at 50 µg/mL [4]: 87.1% | inhibition at 50 µg/mL [5]: 85%

CO/N=C(/C(=O)OC)c1ccccc1CO/N=C/c1c(C)nn(C)c1OCC(F)(F)F
inhibition at 50 µg/mL [1]: 95.5% | inhibition at 50 µg/mL [2]: 80% | inhibition at 50 µg/mL [3]: 91.8% | inhibition at 50 µg/mL [4]: 100% | inhibition at 50 µg/mL [5]: 90.9%

CO/N=C(/C(=O)OC)c1ccccc1COc1ccccc1C [KRESOXIM-METHYL]
inhibition at 50 µg/mL [1]: 98.5% | inhibition at 50 µg/mL [2]: 96.8% | inhibition at 50 µg/mL [3]: 66.1% | inhibition at 50 µg/mL [4]: 97.2% | inhibition at 50 µg/mL [5]: 90.6%
